Data on eight compounds can be found in ChEMBL document CHEMBL2021785, “Compounds of Alpinia katsumadai as potential efflux inhibitors in Mycobacterium smegmatis” (2012).

Values after ≈ are worked out from the molar mass of the structure shown.

The test system of assay [1] is Mycolicibacterium smegmatis MC2 155. Briefly: Inhibition of Multidrug resistance efflux pump in Mycobacterium smegmatis mc2 155 assessed as modulation of isoniazid-mediated antibacterial activity measuring ratio of isoniazid MIC to isoniazid and compound MIC at 64 mg/L after 72 hrs by MTT assay. A digest of the protocol:
(§1)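 Checkerboard-type modulation by broth dilution in MHB with DMSO-dissolved modulators: either modulator held constant (half its MIC) with two-fold serially diluted antibiotic/EtBr, or antibiotic fixed with modulator serially diluted. Final inoculum 5 × 10^5 cfu/mL, 37 °C, 72 h, MTT read-out. Modulation factor quantifies shift in antibiotic/EtBr MIC; FICI assesses combination effect.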
In general terms: Formazan colour is commonly taken as a measure of viable cells.

The test system of assay [2] is Mycolicibacterium smegmatis. The experiment in a line: Antibacterial activity against Mycobacterium smegmatis mc2 155 after 72 hrs by MTT assay. To be noted: str. MC2 155, 72 h. It counts as functional. A digest of the protocol: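 Broth dilution in Mueller-Hinton broth; compounds dissolved in DMSO, two-fold serial dilutions; inoculum adjusted to McFarland 0.5 and diluted to final 5 × 10^5 cfu/mL; cells pre-grown on Columbia blood agar with 5% horse blood, 37 °C, 72 h. Plates incubated 37 °C for 72 h; MIC read after MTT as lowest concentration inhibiting growth.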

Assay [3] has as its system Mycolicibacterium smegmatis MC2 155. The experiment in a line: Inhibition of Multidrug resistance efflux pump in Mycobacterium smegmatis mc2 155 assessed as modulation of EtBr-mediated antibacterial activity measuring ratio of EtBr MIC to EtBr and compound MIC at 64 mg/L after 72 hrs by MTT assay. A digest of the protocol:
as §1

Assay [4] shares this test system. Briefly: Inhibition of Multidrug resistance efflux pump in Mycobacterium smegmatis mc2 155 assessed as modulation of EtBr-mediated antibacterial activity measuring fractional inhibitory concentration index at 64 mg/L after 72 hrs by MTT assay. A digest of the protocol: as §1
For assay [5] the test system is unchanged. The experiment in a line: Inhibition of Multidrug resistance efflux pump in Mycobacterium smegmatis mc2 155 assessed as modulation of ciprofloxacin-mediated antibacterial activity measuring ratio of ciprofloxacin MIC to ciprofloxacin and compound MIC at 64 mg/L after 72 hrs by MTT assay. A digest of the protocol:
as §1

Assay [6] has the same test system. Briefly: Inhibition of Multidrug resistance efflux pump in Mycobacterium smegmatis mc2 155 assessed as modulation of EtBr-mediated antibacterial activity measuring reduction in MIC at 1/2 of MIC after 72 hrs by MTT assay relative to control. A digest of the protocol: as §1
Assay [7] shares this test system. The experiment in a line: Inhibition of Multidrug resistance efflux pump in Mycobacterium smegmatis mc2 155 assessed as modulation of rifampicin-mediated antibacterial activity measuring fractional inhibitory concentration index at 64 mg/L after 72 hrs by MTT assay. The method in brief: as §1
For assay [8] the test system is unchanged. The experiment in a line: Inhibition of Multidrug resistance efflux pump in Mycobacterium smegmatis mc2 155 assessed as EtBr accumulation measuring relative fluorescence at half the MIC measured for 60 mins by spectrophotometry relative to control. A digest of the protocol:
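Overnight 7H9/ADC culture (37 °C, 100 rpm) centrifuged and resuspended in PBS with 0.05% Tween 80 to OD600 0.4. Cells mixed 1:1 with test solutions containing 0.5 mg/L EtBr and 0.4% glucose, compounds from MIC down to 1/16 MIC. Fluorescence (ex 531/em 590 nm) read every 50 s at 37 °C for 60 min; repeated at least three times.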

The test system is the same in assay [9]. The experiment in a line: Inhibition of Multidrug resistance efflux pump in Mycobacterium smegmatis mc2 155 assessed as modulation of ethambutol-mediated antibacterial activity measuring reduction in MIC at 1/2 of MIC after 72 hrs by MTT assay relative to control. The method in brief: as §1
The test system is the same in assay [10]. Briefly: Inhibition of Multidrug resistance efflux pump in Mycobacterium smegmatis mc2 155 assessed as inhibition of EtBr efflux measuring normalized fluorescence at half the MIC measured for 60 mins by spectrophotometry relative to control.
Assay [11] shares this test system. The experiment in a line: Inhibition of Multidrug resistance efflux pump in Mycobacterium smegmatis mc2 155 assessed as modulation of ethambutol-mediated antibacterial activity measuring ratio of ethambutol MIC to ethambutol and compound MIC at 64 mg/L after 72 hrs by MTT assay. The method in brief: as §1
Assay [12] shares this test system. Briefly: Inhibition of Multidrug resistance efflux pump in Mycobacterium smegmatis mc2 155 assessed as modulation of rifampicin-mediated antibacterial activity measuring ratio of rifampicin MIC to rifampicin and compound MIC at 64 mg/L after 72 hrs by MTT assay. The method in brief: as §1
The test system is the same in assay [13]. Briefly: Inhibition of Multidrug resistance efflux pump in Mycobacterium smegmatis mc2 155 assessed as modulation of EtBr-mediated antibacterial activity measuring ratio of EtBr MIC to EtBr and compound MIC at 2 mg/L after 72 hrs by MTT assay. A digest of the protocol:
as §1

Assay [14] shares this test system. Briefly: Inhibition of Multidrug resistance efflux pump in Mycobacterium smegmatis mc2 155 assessed as modulation of rifampicin-mediated antibacterial activity measuring ratio of rifampicin MIC to rifampicin and compound MIC at 2 mg/L after 72 hrs by MTT assay. The method in brief:
as §1

Assay [15] shares this test system. The experiment in a line: Inhibition of Multidrug resistance efflux pump in Mycobacterium smegmatis mc2 155 assessed as modulation of isoniazid-mediated antibacterial activity measuring ratio of isoniazid MIC to isoniazid and compound MIC at 2 mg/L after 72 hrs by MTT assay. A digest of the protocol:
as §1

For assay [16] the test system is unchanged. The experiment in a line: Inhibition of Multidrug resistance efflux pump in Mycobacterium smegmatis mc2 155 assessed as modulation of rifampicin-mediated antibacterial activity measuring ratio of rifampicin MIC to rifampicin and compound MIC at 4 mg/L after 72 hrs by MTT assay. The method in brief:
as §1

For assay [17] the test system is unchanged. The experiment in a line: Inhibition of Multidrug resistance efflux pump in Mycobacterium smegmatis mc2 155 assessed as modulation of EtBr-mediated antibacterial activity measuring ratio of EtBr MIC to EtBr and compound MIC at 4 mg/L after 72 hrs by MTT assay. A digest of the protocol: as §1
For assay [18] the test system is unchanged. The experiment in a line: Inhibition of Multidrug resistance efflux pump in Mycobacterium smegmatis mc2 155 assessed as modulation of rifampicin-mediated antibacterial activity measuring reduction in MIC at 1/2 of MIC after 72 hrs by MTT assay relative to control. The method in brief:
as §1

For assay [19] the test system is unchanged. Briefly: Inhibition of Multidrug resistance efflux pump in Mycobacterium smegmatis mc2 155 assessed as modulation of isoniazid-mediated antibacterial activity measuring ratio of isoniazid MIC to isoniazid and compound MIC at 4 mg/L after 72 hrs by MTT assay. The method in brief:
as §1

Regarding `CCCCCCCCCCCCCCCCCC(=O)O` [STEARIC ACID], the Ratio in [1] was found to be 0.5; in assay [3], 1. In addition, in [2], the MIC was not below 128 µg/mL.
On to `O=C1C[C@@H](c2ccccc2)Oc2cc(O)cc(O)c21` [PINOCEMBRIN], for which the fractional inhibitory concentration index (FICI) in [4] was 0.5; in assay [7] it was 1.5. For the same compound, the Ratio stood at 1 in assay [5]; 1 in [1]; 4 in assay [3]; 2 in assay [11]; 2 in assay [12]. Besides, the fold change (FC) in assay [6] is 4; in assay [9] it was 2. Also, the RFU in [8] was found to be 11200. Besides, the MIC in [2] was determined as 128 µg/mL (≈ 499 µM). Also, in [10], the normalized EtBr fluorescence relative to control is 0.765.
For the compound `CCCCC/C=C\C/C=C\CCCCCCCC(=O)O` [LINOLEIC ACID], the Ratio was found to be 2 in [13], 2 in assay [14] and 1 in [15]. For the same compound, in assay [2], the MIC turned out to be 4 µg/mL (≈ 14.3 µM).
As for `CC/C=C\C/C=C\C/C=C\CCCCCCCC(=O)O` [LINOLENIC ACID], the fold change (FC) in assay [6] and in assay [18] was 4 each time. Further, the values for the Ratio in assay [16], in [17] and in assay [19] were 4, 4 and 1, respectively. This compound also yielded an MIC in assay [2] of 8 µg/mL (≈ 28.7 µM).
Regarding `N#CC(C#N)=NNc1cccc(Cl)c1` [CARBONYL CYANIDE M-CHLOROPHENYLHYDRAZONE], in assay [2], the lowest concentration to inhibit growth (MIC) was 32 µg/mL (≈ 156 µM).
Consider `CC[C@@H](CO)NCCN[C@@H](CC)CO` [ETHAMBUTOL], for which the MIC in assay [2] stood at 1 µg/mL (≈ 4.89 µM).
For `CO[C@H]1/C=C/O[C@@]2(C)Oc3c(C)c(O)c4c(O)c(c(/C=N/N5CCN(C)CC5)c(O)c4c3C2=O)NC(=O)/C(C)=C\C=C\[C@H](C)[C@H](O)[C@@H](C)[C@@H](O)[C@@H](C)[C@H](OC(C)=O)[C@@H]1C` [RIFAMPIN], in assay [2], the lowest concentration to inhibit growth (MIC) was 32 µg/mL (≈ 38.9 µM).
With `CN(C)CCCN1c2ccccc2Sc2ccc(Cl)cc21` [CHLORPROMAZINE], the MIC in assay [2] was 64 µg/mL (≈ 201 µM).

By MIC is commonly meant the lowest concentration found to suppress growth.
